Experimental data pooled from the literature.
Lines come from different studies, so protocols differ. In brackets after ≈: the same amount, converted by molar mass.
Organism: Mycobacterium tuberculosis

O=[N+]([O-])c1ccc(/C(O)=C/C(=S)S)cc1
MBC (microbial killing; ATCC27294 H37RV): 31.2 µg/mL

COC(=O)c1cc(-c2cccc(NC(=O)NCc3ccccc3)c2)on1
MIC (microbial growth; ATCC27294 H37RV; 7 days): 4 µg/mL (≈ 11.4 µM)

CO[C@H]1/C=C/O[C@@]2(C)Oc3c(C)c(O)c4c(O)c(c(/C=N/N5CCN(C)CC5)c(O)c4c3C2=O)NC(=O)/C(C)=C\C=C\[C@H](C)[C@H](O)[C@@H](C)[C@@H](O)[C@@H](C)[C@H](OC(C)=O)[C@@H]1C
inhibition (microbial growth; H37RV; 12.5 µg/mL): 97%

NNC(=O)c1ccncc1
IC90 (microbial growth; ERDMAN): > 1 µM

CCc1nc2ccc(Cl)cn2c1C(=O)NCc1ccc(N2CCC(c3ccc(OC(F)(F)F)cc3)CC2)cc1
MIC90 (microbial growth; H37RV): 0.02 µM (≈ 0.0111 µg/mL)

CNc1cc(-n2nc(C(=O)NCCN3C(C)CCCC3C)cc2Nc2cc(NC(=O)c3cncc(C(C)(C)C)c3)ccc2C)ncn1 (centres unmarked)
MBC (microbial killing; H37RV; 5 days): 1.25 to 2.5 µM

COC(=O)c1cc(-c2cccc(NC(=O)Nc3cccc(C#N)c3)c2)on1
MIC (microbial growth; ATCC27294 H37RV; 7 days): 16 µg/mL (≈ 44.2 µM)

CCc1nc2ccc(Cl)cn2c1C(=O)NCc1ccc(N2CCC(c3ccc(OC(F)(F)F)cc3)CC2)cc1
IC50 (microbial growth; ERDMAN): 0.0031 µM

CC[C@@H](CO)NCCN[C@@H](CC)CO
IC50 (microbial growth; H37RV): 1.51 µM

CCCCCCC#Cc1cncc(-c2nnc(Sc3ccc([N+](=O)[O-])cc3[N+](=O)[O-])n2C)c1
IC50 (microbial growth; ERDMAN): 1.1 µM

Cc1ccc(NC(=O)c2cc(N3CCNCC3)cc(C(F)(F)F)c2)cc1Nc1nccn1-c1cc(NC2CC2)ncn1
MBC (microbial killing; H37RV; 5 days): 2.5 to 5 µM

CO[C@H]1/C=C/O[C@@]2(C)Oc3c(C)c(O)c4c(O)c(c(/C=N/N5CCN(C)CC5)c(O)c4c3C2=O)NC(=O)/C(C)=C\C=C\[C@H](C)[C@H](O)[C@@H](C)[C@@H](O)[C@@H](C)[C@H](OC(C)=O)[C@@H]1C
IC50 (microbial growth; H37RV): 0.004 µM

COC(=O)c1cc(-c2ccc(NC(=O)Nc3ccc(Cl)c(Cl)c3)cc2)on1
MIC (microbial growth; ATCC27294 H37RV; 7 days): 0.5 µg/mL (≈ 1.23 µM)

CCCCCCC#Cc1cncc(-c2nnc(SCc3ccc(Cl)cc3)n2C2CC2)c1
IC90 (microbial growth; ERDMAN): 7.5 µM

COC(=O)c1cc(-c2cccc(NC(=S)Nc3cc(C(F)(F)F)cc(C(F)(F)F)c3)c2)on1
MIC (microbial growth; ATCC27294 H37RV; 7 days): 16 µg/mL (≈ 32.7 µM)

Cn1c(SCc2ccc(Cl)cc2)nnc1-c1cncc(C#Cc2ccccc2)c1
IC90 (microbial growth; ERDMAN): 4.4 µM

O=[N+]([O-])c1cn(Cc2cccc(Cn3cnc([N+](=O)[O-])c3)n2)cn1
MBC (microbial killing; H37RV; 21 days): > 200 µM
